Data published in ChEMBL document CHEMBL1131615, “Synthesis and tyrosine kinase inhibitory activity of a series of 2-amino-8H-pyrido[2,3-d]pyrimidines: identification of potent, selective platelet-derived growth factor receptor tyrosine kinase inhibitors” (J Med Chem, 1998).
Each block holds one compound with its values, some of them ahead of it.

Experiments:
[1] = target: T1, Platelet-derived growth factor receptor (PDGFr) (Rattus norvegicus, UniProt P20786+Q05030); test: Inhibition of PDGF-stimulated Platelet-derived growth factor receptor autophosphorylation in C6 rat glioma cells after 2 hr; format: cell-based
[2] = Compound was tested for time to reach Cmax in three male Wistar rats at a single 5 mg/kg oral gavage dose.; format: ADME, organism-based; set-up: dose 5 mg/kg, route oral; conditions: rat, in vivo
How it was run: (§1)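 Single 5 mg/kg oral gavage dose given to three male Wistar rats, in 17% PEG 400/83% methylcellulose (0.5%). Heparinized plasma was taken by jugular vein cannula from 0 to 48 h; lower limit of quantitation was 10 ng/mL. Noncompartmental analysis: t1/2 = 0.693/λz (log-linear terminal regression); AUC by trapezoidal rule, extrapolated to infinity.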

C6 [3] = test: C6 glioma 3-day proliferation followed by soft agar growth with continuous treatment; format: functional, cell-based; conditions: Rattus norvegicus, C6, 72 h
How it was run: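 C6 rat glioma cells exposed to a range of compound concentrations for 3 days in culture, then cloned in soft agar with drug kept present throughout colony growth. IC50 derived.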

C6 [4] = test: C6 glioma 3-day proliferation followed by soft agar growth without treatment; format: functional, cell-based; conditions: Rattus norvegicus, C6, 72 h
How it was run: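 C6 rat glioma cells exposed to a range of compound concentrations for 3 days in culture, then cloned in soft agar with drug removed. IC50 derived.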

[5] = target: Platelet-derived growth factor receptor (Mus musculus, UniProt P05622+P26618); test: Inhibition against of platelet-derived growth factor receptor (PDGFr)
[6] = target: Fibroblast growth factor receptor (Mus musculus, UniProt P21803+Q03142+P16092+Q61851); test: Inhibition of mouse fibroblast growth factor receptor tyrosine kinase (FGFr); format: protein assay
Rattus norvegicus [7] = test: Compound was tested for area under concentration -time curve from time 0 to time infinity in three male Wistar rats at a single 5 mg/kg oral gavage dose.; format: ADME, organism-based; set-up: dose 5 mg/kg, route oral; conditions: in vivo; how it was run: as §1
[8] = Compound was tested for apparent terminal phase elimination half life in three male Wistar rats at a single 5 mg/kg oral gavage dose; format: ADME, organism-based; set-up: dose 5 mg/kg, route oral; conditions: rat, in vivo; how it was run: as §1
C6 [9] = test: Inhibition of rat C6 glioma cell proliferation in sulforhodamine B assay; format: functional, cell-based
How it was run: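 C6 rat glioma cells cultured 4 days with a range of compound concentrations; growth read by sulforhodamine B staining, giving IC50.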

Rattus norvegicus [10] = test: Compound was tested for area under concentration -time curve from time 0 to time of last detectable concentration in three male Wistar rats at a single 5 mg/kg oral gavage dose; format: ADME, organism-based; set-up: dose 5 mg/kg, route oral; conditions: in vivo; how it was run: as §1
[11] = target: Proto-oncogene tyrosine-protein kinase Src (Mus musculus, UniProt P05480); test: Inhibition of mouse c-Src tyrosine kinase
Chain of Proto-oncogene tyrosine-protein kinase Src (P05480 2-535 limits assumed): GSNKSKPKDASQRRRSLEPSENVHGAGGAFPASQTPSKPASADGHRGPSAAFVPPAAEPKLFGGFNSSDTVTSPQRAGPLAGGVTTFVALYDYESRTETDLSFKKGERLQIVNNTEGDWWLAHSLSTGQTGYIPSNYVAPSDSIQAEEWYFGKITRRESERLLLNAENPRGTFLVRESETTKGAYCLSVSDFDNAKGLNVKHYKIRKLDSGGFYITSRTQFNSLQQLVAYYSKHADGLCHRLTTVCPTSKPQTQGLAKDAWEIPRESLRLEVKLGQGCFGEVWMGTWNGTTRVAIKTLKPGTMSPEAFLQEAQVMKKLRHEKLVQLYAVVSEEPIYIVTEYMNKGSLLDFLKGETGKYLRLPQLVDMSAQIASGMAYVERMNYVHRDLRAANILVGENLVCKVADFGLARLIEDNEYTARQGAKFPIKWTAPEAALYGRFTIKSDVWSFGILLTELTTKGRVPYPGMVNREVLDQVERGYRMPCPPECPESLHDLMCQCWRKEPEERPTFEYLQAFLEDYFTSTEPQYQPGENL

[12] = Compound was tested for maximum observed concentration in three male Wistar rats at a single 5 mg/kg oral gavage dose; format: ADME, organism-based; set-up: dose 5 mg/kg, route oral; conditions: rat, in vivo; how it was run: as §1
DU-145 [13] = test: Delay between treated (T) and control (C) DU-145 cell tumors reaching 750 mg at 48 mg/kg peroral dose, days 16-20,23-27,30-34 administration; format: functional; conditions: route oral
How it was run: (§2)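 Nude mice (18-22 g), randomized, implanted sc in the right axilla on day 0 with tumor fragments maintained by serial passage in nude mice. Tumors were C6 rat glioma, NIH 3T3 transfected with human PDGF ββ, or DU-145 prostate. At least 6 mice per group, 12 controls. Oral dosing by average cage weight on the stated days.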

Mus musculus [14] = test: Weight change after 20 mg/kg peroral dose, days 1-15 treatment of PDGF-transfected cell tumor; format: functional, organism-based; set-up: dose 20 mg/kg; how it was run: as §2
DU-145 [15] = test: Ratio of treated/control DU-145 cell tumor mass at 48 mg/kg peroral dose, days 16-20, 23-27, 30-34 administration; format: functional; conditions: route oral
How it was run: (§3)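 Nude mouse sc axillary tumor-fragment xenografts implanted on day 0 (6-8 treated, 12 controls), with oral dosing on the stated schedule. T/C = median treated tumor mass / median control tumor mass × 100%, on the last therapy day.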

C6 [16] = test: Net reduction in C6 glioma cell tumor burden after 40 mg/kg peroral dose, days 1-15 administration; format: functional; conditions: route oral
How it was run: (§4)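 Tumor lines (C6 rat glioma; NIH 3T3 fibroblasts transfected with human PDGF-ββ; DU-145 prostatic adenocarcinoma) were kept by serial passage in nude mice. Randomized nude mice weighing 18-22 g received sc tumor fragments in the right axilla on day 0, with at least 6 per treated group and 12 controls. Oral dosing was based on average cage weight. Net cell kill is given as log10.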

Rattus norvegicus [17] = test: Compound was tested for area under concentration -time curve from time 0 to time infinity in three male Wistar rats at a single 5 mg/kg oral gavage dose; format: ADME, organism-based; set-up: dose 5 mg/kg, route oral; conditions: in vivo; how it was run: as §1
DU-145 [18] = test: Net reduction in DU-145 cell tumor burden after 48 mg/kg peroral dose, days 16-20,23-27,30-34 administration; format: functional; conditions: route oral; how it was run: as §4
Mus musculus [19] = test: Net reduction in PDGF-transfected cell tumor burden after 20 mg/kg peroral dose, days 1-15 administration; format: functional; conditions: route oral; how it was run: as §4
DU-145 [20] = test: Weight change after 48 mg/kg peroral dose, days 16-20,23-27,30-34 treatment of DU-145 cell tumor
Mus musculus [21] = test: Delay between treated (T) and control (C) PDGF-transfected cell tumors reaching 750 mg at 20 mg/kg peroral dose, days 1-15 administration; format: functional; conditions: route oral; how it was run: as §2
Mus musculus [22] = test: Ratio of treated/control PDGF-transfected cell tumor mass at 20 mg/kg peroral dose, days 1-15 administration; format: functional; conditions: route oral; how it was run: as §3
C6 [23] = test: Ratio of treated/control C6 glioma cell tumor mass at 40 mg/kg peroral dose, days 1-15 administration; format: functional; conditions: route oral; how it was run: as §3
C6 [24] = test: Weight change after 40 mg/kg peroral dose, days 1-15 treatment of C6 glioma cell tumor; format: functional; conditions: route oral; how it was run: as §2
C6 [25] = test: Delay between treated (T) and control (C) C6 glioma cell tumors reaching 750 mg at 40 mg/kg peroral dose, days 1-15 administration; format: functional; conditions: route oral; how it was run: as §2
[26] = target: T1, Platelet-derived growth factor receptor (PDGFr); test: Inhibition of PDGF-stimulated Platelet-derived growth factor receptor autophosphorylation in rat aortic vascular smooth muscle cells (RAVSMCs) after 2 hr

IC50 [1]: 58 nM
Tmax [2]: 1.5 h
IC50 [5]: 74 nM
IC50 [6]: 1100 nM
AUC (Rattus norvegicus [7]): 5240 ng·h/mL
half-life [8]: 3.72 h
AUC (Rattus norvegicus [10]): 4760 ng·h/mL
IC50 [11]: 410 nM
Cmax [12]: 730 ng/mL
Compound: CCn1c(=O)c(-c2ccccc2)cc2cnc(Nc3ccncc3)nc21
IC50 (C6 [3]): 4900 nM
IC50 (C6 [4]): 13200 nM
IC50 (C6 [9]): 7200 nM

IC50 [5]: 1600 nM
IC50 [6]: 500 nM
IC50 [11]: 890 nM
Compound: CC(C)Cn1c(=O)c(-c2c(Cl)cccc2Cl)cc2cnc(N)nc21

IC50 [5]: 4200 nM
IC50 [6]: 1400 nM
IC50 [11]: 160 nM
Compound: Nc1ncc2cc(-c3c(Cl)cccc3Cl)c(=O)n(Cc3ccccc3)c2n1

IC50 [5]: 1200 nM
IC50 [6]: 510 nM
IC50 [11]: 630 nM
Compound: CCCn1c(=O)c(-c2c(Cl)cccc2Cl)cc2cnc(N)nc21

IC50 [5]: 290 nM
IC50 [6]: 5000 nM
IC50 [11]: 2400 nM
Compound: Cn1c(=O)c(-c2ccccc2)cc2cnc(Nc3ccccc3)nc21

IC50 [5]: 3800 nM
IC50 [6]: 1300 nM
IC50 [11]: 260 nM
Compound: Cn1c(=O)c(-c2c(Cl)cccc2Cl)cc2cnc(N)nc21

IC50 [5]: 42 nM
IC50 [6]: 350 nM
IC50 [11]: 140 nM
Compound: CCN(CC)CCOc1ccc(Nc2ncc3cc(-c4ccccc4)c(=O)n(C)c3n2)cc1

IC50 [5]: 7200 nM
IC50 [6]: 1700 nM
IC50 [11]: 560 nM
Compound: CC(C)(C)OC(=O)Cn1c(=O)c(-c2c(Cl)cccc2Cl)cc2cnc(N)nc21

Compound: CCN(CC)CCOc1ccc(Nc2ncc3cc(-c4ccccc4)c(=O)n(CC)c3n2)cc1
T-C (DU-145 [13]): 11.4 days
IC50 [1]: 3 nM
Tmax [2]: 2.67 h
IC50 (C6 [3]): 120 nM
Weight change (Mus musculus [14]): Weight gain
IC50 (C6 [4]): 150 nM
IC50 [5]: 31 nM
IC50 [6]: 88 nM
T/C (DU-145 [15]): 40%
Net log cell kill (C6 [16]): -0.3
AUC (Rattus norvegicus [17]): 828 ng·h/mL
half-life [8]: 6.65 h
IC50 (C6 [9]): 1200 nM
AUC (Rattus norvegicus [10]): 525 ng·h/mL
Net log cell kill (DU-145 [18]): -0.4
Net log cell kill (Mus musculus [19]): -1.2
Weight change (DU-145 [20]): Weight gain
IC50 [11]: 31 nM
T-C (Mus musculus [21]): 6.9 days
T/C (Mus musculus [22]): 1%
T/C (C6 [23]): 0%
Cmax [12]: 78.3 ng/mL
Weight change (C6 [24]): -0.7 g
T-C (C6 [25]): 9.6 days

IC50 [5]: 1200 nM
IC50 [6]: 580 nM
IC50 [11]: 330 nM
Compound: CCCCn1c(=O)c(-c2c(Cl)cccc2Cl)cc2cnc(N)nc21

IC50 [5]: > 50000 nM
IC50 [6]: 7900 nM
IC50 [11]: > 50000 nM
Compound: Nc1ncc2cc(-c3c(Cl)cccc3Cl)c(=O)n(CC(=O)O)c2n1

IC50 [5]: > 50000 nM
IC50 [6]: > 50000 nM
IC50 [11]: > 50000 nM
Compound: CNc1ncc2cc(-c3ccsc3)c(=O)n(C)c2n1

IC50 [5]: 150 nM
IC50 [6]: 30 nM
IC50 [11]: 17 nM
Compound: CCN(CC)CCOc1ccc(Nc2ncc3cc(-c4c(Cl)cccc4Cl)c(=O)n(CC)c3n2)cc1

IC50 [5]: 1800 nM
IC50 [6]: 880 nM
IC50 [11]: 50 nM
Compound: CN(C)CCCn1c(=O)c(-c2c(Cl)cccc2Cl)cc2cnc(N)nc21

IC50 [5]: 5000 nM
IC50 [6]: 1700 nM
IC50 [11]: 340 nM
Compound: COC(=O)Cn1c(=O)c(-c2c(Cl)cccc2Cl)cc2cnc(N)nc21

IC50 [5]: 950 nM
IC50 [6]: > 50000 nM
IC50 [11]: > 50000 nM
Compound: Cn1c(=O)c(-c2cccs2)cc2cnc(Nc3ccccc3)nc21

IC50 [5]: 6800 nM
IC50 [6]: 3200 nM
IC50 [11]: 1400 nM
Compound: Nc1ncc2cc(-c3c(Cl)cccc3Cl)c(=O)n(CCCOCc3ccccc3)c2n1

IC50 [5]: 800 nM
IC50 [6]: > 50000 nM
IC50 [11]: 8100 nM
Compound: Cn1c(=O)c(-c2ccsc2)cc2cnc(Nc3ccccc3)nc21

IC50 [5]: > 50000 nM
IC50 [6]: > 50000 nM
IC50 [11]: > 50000 nM
Compound: Cn1c(=O)c(-c2ccc(-c3ccccc3)cc2)cc2cnc(Nc3ccccc3)nc21

IC50 [26]: 54 nM
IC50 [5]: 54 nM
IC50 [6]: 2900 nM
IC50 [11]: 210 nM
Compound: CCN(CC)CCOc1ccc(Nc2ncc3cc(-c4ccsc4)c(=O)n(C)c3n2)cc1

IC50 [5]: 980 nM
IC50 [11]: 160 nM
Compound: CCn1c(=O)c(-c2c(Cl)cccc2Cl)cc2cnc(N)nc21

IC50 [5]: 24400 nM
IC50 [6]: > 50000 nM
IC50 [11]: > 50000 nM
Compound: Cn1c(=O)c(-c2ccsc2)cc2cnc(N)nc21

IC50 [5]: 320 nM
IC50 [6]: 4700 nM
IC50 [11]: 470 nM
Compound: Cn1c(=O)c(-c2ccccc2)cc2cnc(Nc3ccncc3)nc21

IC50 [5]: 1100 nM
IC50 [6]: 370 nM
IC50 [11]: 180 nM
Compound: Nc1ncc2cc(-c3c(Cl)cccc3Cl)c(=O)n(CCCO)c2n1

IC50 [1]: > 25 nM
IC50 [5]: 410 nM
IC50 [6]: > 50000 nM
IC50 [11]: 41000 nM
Compound: CCn1c(=O)c(-c2ccsc2)cc2cnc(Nc3ccccc3)nc21

IC50 [1]: > 25 nM
IC50 [26]: 4.6 nM
IC50 [5]: 180 nM
IC50 [6]: 1500 nM
IC50 [11]: 1800 nM
Compound: CCn1c(=O)c(-c2ccccc2)cc2cnc(Nc3ccccc3)nc21

IC50 [5]: 480 nM
IC50 [6]: 22600 nM
IC50 [11]: 1700 nM
Compound: Cn1c(=O)c(-c2ccsc2)cc2cnc(Nc3ccncc3)nc21

IC50 [5]: 1200 nM
IC50 [11]: 630 nM
Compound: Nc1ncc2cc(-c3c(Cl)cccc3Cl)c(=O)n(Cc3ccncc3)c2n1
